Results on 10 compounds are retold here after PubChem BioAssay AID540295 (The Scripps Research Institute Molecular Screening Center, 2011).

The campaign covered roughly 360,000 compounds. About 1,700 (0.47%) were called active. For the sample, actives were picked, then their nearest neighbours and some compounds at random. Unmarked numbers belong to inactive results.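 The calls were made as follows: active = inhibition above its plate's cutoff, the mean of tested wells on that plate plus 3 SD (cut at about 29% in these data); inactive = the rest.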

Melanocortin receptor 4 (Homo sapiens), sequence (P32245 whole entry, looked up): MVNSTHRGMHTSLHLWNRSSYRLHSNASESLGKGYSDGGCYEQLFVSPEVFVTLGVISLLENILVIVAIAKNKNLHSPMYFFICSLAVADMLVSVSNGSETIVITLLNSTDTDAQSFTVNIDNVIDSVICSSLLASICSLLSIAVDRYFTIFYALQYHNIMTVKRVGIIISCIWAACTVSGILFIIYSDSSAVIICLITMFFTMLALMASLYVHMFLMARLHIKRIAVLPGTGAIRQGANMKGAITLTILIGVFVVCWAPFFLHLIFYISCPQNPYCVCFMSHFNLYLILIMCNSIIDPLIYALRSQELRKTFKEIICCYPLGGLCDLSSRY

This experiment concerns the target Melanocortin receptor 4 (Homo sapiens) (UniProt P32245). The experiment can be described thus: blockers of MC4R Gs-cAMP response – cell-based, TR-FRET, antagonist arm of biased-ligand search, primary screen (AID 540295).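 Also: 0% = Melanotan II alone and 100% = Melanotan II plus saturating MCL0020.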 Particulars: MC4R-expressing cells, MTII-stimulated cAMP, LANCE TR-FRET; at 6.5 µM; active compounds read high. The essentials: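 System: U2OS-MC4R stable cell line; Technique: Eu-cAMP/anti-cAMP TR-FRET, emission 671 nm; Repeats: single well per compound; Also added: Melanotan II; Dosing: one concentration, 6.5 µM nominal; Schedule: 30-min compound, 1-h challenge, 1-h detection, room temperature.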
For the compound `Cc1cccc(N2C(=O)NC(=O)/C(=C\c3cnn(-c4ccccc4)c3)C2=O)c1`, the inhibition is 35.2% (active).

On to `O=C(NC(=S)N1C[C@H]2C[C@H](C1)c1cccc(=O)n1C2)c1ccc(F)cc1`, for which the inhibition is 7.13%.

`COc1cc(OC)cc(C2(C#N)CCN(C)CC2)c1`: the inhibition was 17%.

On to `CC(=O)c1c(O)n(C2CCCCCC2)c(=O)[nH]c1=O`, for which the inhibition is 2.26%.

With `c1ccc(CCNC2CCCCCC2)cc1`, the inhibition was 17.4%.

For the compound `O=C(N/N=C/c1c(O)n(C2CC2)c(=S)[nH]c1=O)c1ccccc1Cl`, the inhibition is 20.1%.

Take `CC(C)c1c(CN(C)C(C)Cc2ccccc2)n(C)n(-c2ccccc2)c1=O` (stereo not given): the inhibition was 10.7%.

As to `COc1cccc(N2C(=O)NC(=O)/C(=C\c3ccc([N+](=O)[O-])s3)C2=O)c1`, the inhibition was 28.6% (active).

`CCN1CCN(c2ccc([N+](=O)[O-])cc2C#N)CC1`: the inhibition is -10.7%.

Consider `Cc1c(C(=O)O)cccc1-n1c(C)cc(/C=C2\C(=O)NC(=O)N(c3ccc4c(c3)OCO4)C2=O)c1C`, for which the inhibition is 5.16%.
